Source: PubChem BioAssay (several laboratories)
Compounds with a hit are over-represented: about 3.8% of the library has one in this group of screens.
V-ATPase pH: alters yeast V-ATPase proton transport. S. cerevisiae, pHLuorin cytosolic pH fluorescence. response, % at 10 µM. 350,000 tested, 0.37% active. AID 504577; in the data active = response mostly above about 7.3%, no sharp cut-off; inactive = mostly below about 5.4%; note: actives read high
Beta2AR agonist: activates human beta-2 adrenergic receptor causing internalization; P07550; Am2.2-beta2AR cells, FAP receptor internalization, flow cytometry; response, % (no concentration beside the values); 340,000 tested, 0.43% active; AID 504454;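 active = response above a set limit, near 3 SD of response in nonfluorescent compounds, cut at about 42% in these data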
Target sequence (P07550 whole entry, looked up): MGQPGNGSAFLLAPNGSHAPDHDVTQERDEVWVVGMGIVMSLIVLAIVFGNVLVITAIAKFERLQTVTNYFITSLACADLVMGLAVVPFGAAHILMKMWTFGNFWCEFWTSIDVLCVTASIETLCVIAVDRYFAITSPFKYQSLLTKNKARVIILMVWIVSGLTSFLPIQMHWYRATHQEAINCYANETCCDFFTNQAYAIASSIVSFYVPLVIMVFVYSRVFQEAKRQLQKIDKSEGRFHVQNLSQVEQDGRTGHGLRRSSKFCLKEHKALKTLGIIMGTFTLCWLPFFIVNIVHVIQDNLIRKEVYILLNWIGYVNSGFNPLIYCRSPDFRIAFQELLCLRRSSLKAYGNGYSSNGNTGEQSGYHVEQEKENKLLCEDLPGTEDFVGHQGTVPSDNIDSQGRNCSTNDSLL
Granule exo inh: blocks lytic granule exocytosis; TALL-104 LAMP-1 surface exposure, flow cytometry; cells stimulated with thapsigargin and PMA; inhibition, % at 10 µM; 360,000 tested, 0.66% active;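 active = inhibition above about 55%, limit read from the data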
T cell modulator: T cell immune modulation candidate; 2C CD8+ T cell-vesicle binding, flow cytometry; hits give low values; AID 2052; response (vesicle binding), % at 7 µM; 330,000 tested, 0.068% active;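 active = response, share of CD8 T cells binding vesicles, and their 90th percentile fluorescence all below set limits, cut at about 80% in these data, passing the limit was not always enough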;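 note: values below 100% mean blocked vesicle binding to the CD8+ T cells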
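Assay system – 2C mouse CD8+ T cells · Also added – QL9-loaded Drosophila micro-vesicles · Timing – Cell–vesicle co-incubation 1.5 h at 37 °C, staining 20 min on ice · Signal – flow cytometry of vesicle-bound cells · Measure – percent CD8+ FL2 mean versus row control · Controls – Peptide-free naked vesicles (low) and QL9 vesicles with 0.7% DMSO vehicle (high)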
MPTP inh: blocks calcium-induced mitochondrial swelling; isolated mouse mitochondria, Ca2+ swelling absorbance, 30 min; AID 602449; inhibition, % at 10 µM; 360,000 tested, 1.4% active;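 active = inhibition of 50% or more, scaled per plate between neutral and stimulator controls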;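 note: 0% = DMSO wells given calcium and 100% = 1 mM EGTA wells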
rCAG RNA binder: molecules binding r(CAG) RNA repeats; AID 651821; 370,000 tested, 1.3% active; r(CAG) RNA repeat, TO-PRO-1 dye displacement fluorescence; inhibition, % at 3 µM;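 active = inhibition above the plate cutoff, the mean of all test compounds on that plate plus 3 SD, cut at about 35% in these data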;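 note: 0% = DMSO alone and 100% = 100 µM mitoxantrone as full dye displacement; higher means more dye released from RNA so lower well fluorescence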
VATPase regulator: yeast V-ATPase proton transport regulation | response, % at 10 µM | S. cerevisiae pHLuorin cytosolic pH | AID 602197 | 980 tested, 2% active | shares compounds with V-ATPase pH; in the data active = response above about 24%;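 note: plate controls were vehicle wells for no effect and positive control wells for full effect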
MPTP counter: Rhodamine 123 counter-screen of mitochondrial pore hits; inhibition, % at 10 µM; shares compounds with MPTP inh; AID 624504; isolated mitochondria, membrane potential, Rhodamine 123 fluorescence; 5,000 tested, 78% active; in the data active = inhibition above about 22%;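 note: 0% = DMSO vehicle and 100% = positive control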
MPTP abs DR: MPTP inhibition, dose response swelling confirmation; shares compounds with MPTP inh; isolated mitochondria swelling, absorbance; IC50, µM; 780 tested, 58% active; AID 651561; in the data active = IC50 below about 20 µM
MPTP cs DR: counter-screen for mitochondrial permeability transition pore inhibitors, dose response | shares compounds with MPTP inh | isolated mitochondria counterscreen, fluorescence read-out | IC50, µM | 780 tested, 49% active | AID 651564; in the data active = IC50 below about 80 µM
rCAG bind conf: r(CAG) RNA repeat binding, confirmation | shares compounds with rCAG RNA binder | TO-PRO-1 dye displacement fluorescence | inhibition, % at 3 µM | 4,300 tested, 70% active | AID 652065;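 active = inhibition above a per-plate cutoff, the mean inhibition of sample wells plus 3 SD, cut at about 35% in these data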;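 note: loss of TO-PRO-1 fluorescence as compound displaces dye from 1x1 AA loop RNA; 0% = DMSO only wells and 100% = 100 µM mitoxantrone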
DNA CAG counter: DNA CAG dye complex inhibition counter-screen; d(CAG) DNA oligo TO-PRO-1 dye displacement, fluorescence; 4,300 tested, 94% active; inhibition, % at 3 µM; shares compounds with rCAG RNA binder;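 active = inhibition above its plate's cutoff, the mean test-well inhibition plus 3 SD, cut at about 4.8% in these data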;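 note: 0% = DNA dye mix with DMSO and 100% = 100 µM mitoxantrone; hits displace the dye from DNA and so lower well fluorescence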
Starred values were filed as active, the others as inactive; i = inactive; / = no result shown; + = active, no number.

SMILES	V-ATPase pH	Beta2AR agonist	Granule exo inh	T cell modulator	MPTP inh	rCAG RNA binder	MPTP counter	others
COC(=O)C1=C(c2ccc(OC(F)(F)F)cc2)C[C@@H]2CC[C@H]1N2C(=O)NCc1ccco1	/	/	/	/	/	0.4	/
COc1ccc(OC)c(N2C(=O)/C(=C/c3ccco3)C(=O)NC2=S)c1	/	/	/	365.7	/	/	/
CCOC(=O)C1(c2ccccc2)CCN(CCC(=O)Nc2ccc(OC)cc2)CC1	/	/	0.3	/	-0.4	-1.7	/
CC(C)NCC(O)c1ccc(C2CCCC2)cc1 (stereo unspecified)	0.5	-1.3	-0.5	197.7	96.1*	4.6	-7.8	MPTP abs DR=16.4*;MPTP cs DR=>80
COC1CC=C2CCN3CCC4=C(CC(=O)OC4)C23C1 (stereo unspecified)	/	/	/	/	/	2.4	/
O=C1CC(N2CCC(n3c(=O)[nH]c4ccccc43)CC2)C(=O)N1c1ccc(F)cc1 (stereo unspecified)	-0.1	1.2	1.8	328.0	-3.0	-4.3	/
O=C(NCc1cccnc1)Nc1ccc([N+](=O)[O-])cc1	-0.1	-8.1	-1.9	180.6	66.2*	-2.3	96.2*
CCN(CC)S(=O)(=O)c1ccc(C)c(NCC(=O)Nc2ccc(C#N)c(Cl)c2)c1	-0.8	4.4	-1.8	608.9	77.2*	15.2	87.1*
Cc1[nH]c2c(C(F)(F)F)cccc2c1CCN	-2.9	7.4	-0.9	197.2	72.9*	2.0	-7.1	MPTP abs DR=i;MPTP cs DR=>80
Fc1ccc2nc(-c3ccc(CN4CCC(n5nnc6ccccc65)CC4)cc3)c(-c3ccccc3)nc2c1	/	/	/	/	/	11.1	/
COc1cc(CCN)ccc1O	4.3	-11.4	-3.9	84.7	-0.6	2.5	/
CCOC(=O)c1cc2c(cn1)[nH]c1ccccc12	-3.7	-3.5	2.7	455.5	-1.9	4.4	/	VATPase regulator=0.4
Oc1c(Br)c(Br)c(Br)c(Br)c1Br	-5.6	3.6	-1.0	499.7	66.8*	/	86.7*
N#CCCC#N	/	/	/	/	/	0.9	/
CSc1ccc(C(=O)C2CCCN(Cc3cc4ccccc4[nH]3)C2)cc1 (stereo unspecified)	-3.8	2.7	6.4	434.5	57.6*	-1.4	-8.2	MPTP abs DR=5.89*;MPTP cs DR=25*
CC(N)Cc1c[nH]c2ccc(OCc3cccs3)cc12 (stereo unspecified)	-1.5	11.2	3.7	357.9	82.4*	10.2	-10.8	MPTP abs DR=9.77*;MPTP cs DR=>80
CCCCCSc1cc(OC)c(CCN)cc1OC	5.5	-20.1	0.5	243.6	96.7*	12.0	-19.9	MPTP abs DR=3.44*;MPTP cs DR=77.3*
COc1ccc(N2C(=O)/C(=C/c3ccc(C)o3)C(=O)NC2=S)cc1	10.5*	44.3*	18.5	/	0.8	24.2	/	VATPase regulator=81.9*
Cc1ccccc1C(=O)NCCN1CCC2(CC1)C(=O)NCN2c1ccccc1	/	/	/	/	/	1.4	/
C[C@H](NC(=O)OCc1ccccc1)C(=O)NC(Cc1ccccc1)P(=O)(Oc1ccccc1)Oc1ccccc1 (stereo partly specified)	/	/	/	/	/	4.2	/
COc1ccc(OC(=O)N(C)C[C@H]2OCc3cnnn3CCCC(=O)N([C@@H](C)CO)C[C@@H]2C)cc1	/	/	/	/	/	-0.1	/
COc1cc2c(c3oc4cccc(O)c4c(=O)c13)[C@@H]1C=CO[C@@H]1O2	/	/	/	/	/	6.9	/
CN1CC[C@@H]2CN[C@H](c3ccccc3)C[C@@H]21	/	/	/	/	/	3.8	/
CCOC(=O)C1(c2ccccc2)CCN(CCC(=O)Nc2cccc(Br)c2)CC1	0.8	19.2	16.0	/	77.0*	-6.3	10.7
COc1cccc(CCNCc2ccc(SC)cc2)c1	7.3	-5.0	-1.8	105.0	88.0*	1.0	-11.2	MPTP abs DR=13.3*;MPTP cs DR=>80
SMILES	V-ATPase pH	Beta2AR agonist	Granule exo inh	T cell modulator	MPTP inh	rCAG RNA binder	MPTP counter	others
O=C(CNCc1c(F)cccc1F)N1CCC2(CC1)OCCO2	/	/	/	/	/	0.1	/
N#CC(C#N)=C(C#N)c1ccc(Nc2ccccc2)cc1	-2.4	14.4	51.2	229.1	118.5*	5.3	61.0*
CSc1ccc(C(=O)C2CCCN(Cc3cccnc3)C2)cc1 (stereo unspecified)	0.7	-5.2	-1.3	180.6	0.4	-4.9	/
O=C(Cc1ccccc1)NC(Oc1ccccc1Cl)C(Cl)(Cl)Cl (stereo unspecified)	-1.0	9.1	2.1	i	2.7	-2.2	/
O=c1[nH]c2ccccc2n1C1CCN(CCCC(c2ccc(F)cc2)c2ccc(F)cc2)CC1	-4.2	14.5	24.7	491.1	88.5*	4.5	-8.5
Cc1cc(O)c2c3c(c(=O)oc2c1)CCC(C)C3 (stereo unspecified)	5.5	9.7	6.8	603.8	57.1*	10.1	88.6*
COc1ccc(N2CCN(CCCN)CC2)cc1	-2.9	3.4	-0.5	72.0	69.9*	-8.3	-3.9	MPTP abs DR=i;MPTP cs DR=>80
CN1C2CCC1C(C(=O)Oc1ccccc1)C(c1ccc(Cl)cc1)C2 (stereo unspecified)	/	/	/	/	/	0.0	/
O=C(NCc1cccnc1)Nc1ccccc1Cl	0.9	1.6	0.1	235.4	-1.2	-2.4	/
COC(=O)C1C(c2ccc(C)cc2)CC2CCC1N2C (stereo unspecified)	/	/	/	/	/	0.8	/
Cc1ccc([N+](=O)[O-])cc1	20.6*	0.1	1.9	431.1	0.5	0.0	/	VATPase regulator=4.4
CCN1/C(=C/C=C/C2=[N+](CC)c3ccccc3C2(C)C)C(C)(C)c2ccccc21	0.4	/	69.1*	/	+	-75.8	91.7*
CC(=O)C1=C(C)OC2=C(C(=O)CCC2)[C@@]12C(=O)N(C)c1ccccc12	/	/	/	/	/	1.4	/
C/C(CC(c1ccccc1)c1c(O)c2ccccc2oc1=O)=N\Nc1ccc([N+](=O)[O-])cc1[N+](=O)[O-] (stereo unspecified)	-1.7	-0.9	0.3	147.6	89.6*	9.2	77.3*
O=c1oc2ccccc2c(O)c1C(c1ccc([N+](=O)[O-])cc1)c1c(O)c2ccccc2oc1=O	11.8*	13.4	-2.9	/	41.5	96.2*	/	VATPase regulator=1.1;rCAG bind conf=93.7*;DNA CAG counter=76.4*
CCCCCCCC(=O)NC(Oc1ccccc1[N+](=O)[O-])C(Cl)(Cl)Cl (stereo unspecified)	-0.2	7.4	-3.5	492.1	70.3*	-4.4	58.9*
CCCCCCCSc1cc(OC)c(CCN(C)C)cc1OC	1.4	37.0	29.7	244.7	103.2*	-2.7	-13.1
O=[N+]([O-])c1ccc(Cl)cc1	1.6	-7.2	1.8	i	-2.0	2.3	/
